This sample holds only a part of the variants without activity.
B1: tRNA (parent)
chain: GUUCCGUUGGCGUAAUGGUAACGCGUCUCCCUCCUAAGGAGAAGACUGCGGGUUCGAGUCCCGUACGGAACG

Variants of: B1
Test: yeast fitness relative to wild type (ratio to wild type); higher = fitter; tRNA-Arg(CCU), competitive growth, 37 C, YPD
Outline: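 Start and end populations of a pooled competition were compared by 100-nucleotide paired-end sequencing of gene amplicons. The Saccharomyces cerevisiae strains carried tRNA-Arg(CCU) gene variants at the native genomic locus, synthesised with a 3% per-site mutation rate at 69 sites, and competed in YPD at 37°C for 24 hours in six parallel replicates. Darwinian fitness relative to wild type was based on the change in genotype frequencies. Genotypes required ≥ 100 starting reads, and estimates < 0.5 were set to 0.5.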
Variant GUUCCGUUGGCGUAAUGGUAAUGCGUCUCCCUCCUAAGGAGAAGACUGCGGGUUCGAGUCCCGUACGAAACG [C22U G68A] has a yeast fitness of 0.852. With GUUCCGUUGGCGUAAUGGUAAUGCGUCUCCCUCCUAAGGAGAAGACUGCGGGUUCGAGUCCCGUACGCAACG [C22U G68C] the yeast fitness was 0.717. Work on GUUCCGUUGGCGUAAUGGUAAUGCGUCUCCCUUAUAACGAGAAGACUGCGGAUUCGAGUCCCGUACGGAACG [C22U C33U C34A G38C G52A] yielded a yeast fitness of 0.601. GUUCCGUUGGCGUAAUGGUAAUGCGUCUCCCUCCUAAGGAGAACACUGCGGGUUCGAGUCCCGUACGGAACG [C22U G44C] gave a yeast fitness of 0.812. In the case of GUUCCGUUGGCGUAAUGGUAAUGCGUCUCCCUCCUAAGGAGAAGACUGCGGGUUCGACUCCCGUACGGGACG [C22U G58C A69G], the yeast fitness is reported as 0.602. GUUCCGUUGGCGUAAUGGUAAUGCGUCUCCCUCGUUAGGAGAAGACUGCGGGUUCGAGUCCCGUCCGGAACG [C22U C34G A36U A65C] showed a yeast fitness of 0.573. Work on GUUCCGUUGGCGUAAUGGUAAUGCGUCUCCCUCCUAAGGAGAAGACUGCGGGUUCGAGUCCCGUACCGAACG [C22U G67C] yielded a yeast fitness of 0.822. GUUCCGUUGGCGUAAUGGUAAUGCGUCUCCCUCCUAAGGAGAAGACUGCGGGUUCGAGUGCCGGACGGAACG [C22U C60G U64G] gave a yeast fitness of no more than 0.5. Variant GUUCCGUUGGCGUAAUGGUAAUGCGUCUCCCUCCUAAGGAGAAGACUGCGGGUUCGAGUCCCGUAUGGCACG [C22U C66U A69C] has a yeast fitness of 0.593. With GUUCCGUUGGCGUAAUGGUAAUGCGUCUCCCUCGUAAGAAGAAGACUGCGGGUUCGAGUCCCGUAUGGAACG [C22U C34G G39A C66U] the yeast fitness was no more than 0.5. In the case of GUUCCGUUGGCGUAAUGGUAAUGCGUCUCCCUCCUAAGAAGAAGACUGGGGGUUCGAGUCCCGUACGGAACG [C22U G39A C49G], the yeast fitness is reported as no more than 0.5. GUUCCGUUGGCGUAAUGGUAAUGCGUCCCCCUCUUAAGGCGAAGACUGCGGGUUCGAGUCCCGAACGGAACG [C22U U28C C34U A40C U64A] gave a yeast fitness of 0.762. Work on GUUCCGUUGGCGUAAUGGUAAUGCGUCUCCCUCUUAAGGAGAAGACUGCGGGUUCGAGUCCUGUACGGACCG [C22U C34U C62U A70C] yielded a yeast fitness of no more than 0.5. With GUUCCGUUGGCGUAAUGGUAAUGCGUCUCCCUCCUAAGGAGAAGAAUGCGGGUUCGAGUCCCGUACAGAACG [C22U C46A G67A] the yeast fitness was 0.657. Work on GUUCCGUUGGCGUAAUGGUAAUGCGUCAUCCUCCUAAAGAGAAGACUGCGGGUUCGAGUCCCGUACGGAACG [C22U U28A C29U G38A] yielded a yeast fitness of no more than 0.5. Variant GUUCCGUUGGCGUAAUGGUAAUGCGUCUCCCUCCUAAGGACAAGACUGCGGGUUCGAGUCCCGUACGGAACG [C22U G41C] has a yeast fitness of 0.698. In the case of GUUCCGUUGGCGUAAUGGUAAUGCGUCUCCCUCCUAAGGAGAAGACUGCGCGUUCGAGUCGCGUACGGACCG [C22U G51C C61G A70C], the yeast fitness is reported as 0.514. For GUUCCGUUGGCGUAAUGGUAAUGCGUCUCCCUCCUAAGGAGAAGACUGCGGGUUCGAGUCACGUAUGGAACG [C22U C61A C66U], the yeast fitness was no more than 0.5. Variant GUUCCGUUGGCGUAAUGGUAAUCCGUCUCCCUCCUAAGGAGAAGACUGCGGGUUUGAGUGCCGUACGGAACG [C22U G23C C55U C60G] has a yeast fitness of 0.54. Work on GUUCCGUUGGCGUAAUGGUAAUGCGUCUCCCUCCUAAAGAGAAGACUGCGGGUUCGAGUCCCGUACGGAACG [C22U G38A] yielded a yeast fitness of 0.748. GUUCCGUUGGCGUAAUGGUAAUGCGUCUCCCUCCUAAGGAGAAGACUGCGGGUUCCAGUCCCGUACGGAACG [C22U G56C] showed a yeast fitness of 0.608. For GUUCCGUUGGCGUAAUGGUAAUGCGUCUCCCUCCUAAGGAGAAGACUGCGGGUUCGACUCCCGUCCGGAACG [C22U G58C A65C], the yeast fitness was no more than 0.5. In the case of GUUCCGUUGGCGUAAUGGUAAUGCAUCUCCCUCCUAAGGAGAAGACUGCGGGUUUGAGUCCCGUAUGGAACG [C22U G25A C55U C66U], the yeast fitness is reported as no more than 0.5. Variant GUUCCGUUGGCGUAAUGGUAAUGCAUCUCCCUCCUAAGGAGAAGACUGCGGGUCCGAGUCCCGUUCGGAACG [C22U G25A U54C A65U] has a yeast fitness of 0.555. With GUUCCGUUGGCGUAAUGGUAAUGCGUCUCCCUCCUAAGGAGAAGACUACGGGUUUGAGUCCCGUACGGAACG [C22U G48A C55U] the yeast fitness was 0.599. GUUCCGUUGGCGUAAUGGUAAUGCGUCUCCCUCCUAACGAGAAGACUACGGGUUCGAGUCCCGUACGGAACG [C22U G38C G48A] showed a yeast fitness of no more than 0.5. With GUUCCGUUGGCGUAAUGGUAAUGCCUCUCCCUUCUAUGGAGAAGACUGCGGGUUCGAGUCCCGUACGGAACG [C22U G25C C33U A37U] the yeast fitness was no more than 0.5. Variant GUUCCGUUGGCGUAAUGGUAAUGCGUCUCCCUCCUAAGGAGAACACUACGAGUUCGAGUCCCGUACGGAACG [C22U G44C G48A G51A] has a yeast fitness of 0.57. With GUUCCGUUGGCGUAAUGGUAAUGCGUCUCCCUCCUAAGGAGAAGACUGCGGGUUCGAGUUCCGUACGGAUCG [C22U C60U A70U] the yeast fitness was 0.678. GUUCCGUUGGCGUAAUGGUAAUGCGUCUCCCUCCUAAGGAGAAGACUGCUGGUUCGAGUCCCAUACGGAACG [C22U G50U G63A] gave a yeast fitness of no more than 0.5. GUUCCGUUGGCGUAAUGGUAAUGCGACUCCCUCAUAUGGAGAAGACUCCGGGUUCGAGUCCCGUACGGAACG [C22U U26A C34A A37U G48C] gave a yeast fitness of 0.799. With GUUCCGUUGGCGUAAUGGUAAUGCGUCUCCCUCCUAAGGAGAAGAGUGGGGGUUCGAGUCCCGUACGGAACG [C22U C46G C49G] the yeast fitness was 0.564. With GUUCCGUUGGCGUAAUGGUAAUGCGUCUCCCUCCUAAGGAGAAGAGUGCGGGUUCGAGUCCCGUGCGGAACG [C22U C46G A65G] the yeast fitness was no more than 0.5. GUUCCGUUGGCGUAAUGGUAAUACGUCUCCCUCCUAAGGAGAAGACUACGGGUUCGAGUCCCGUUCGGAACG [C22U G23A G48A A65U] showed a yeast fitness of no more than 0.5. Work on GUUCCGUUGGCGUAAUGGUAAUGCCUCUCCUUCCUAAGGAGAAGACUGCGGGUUCGAGUCCCGUACGGAACG [C22U G25C C31U] yielded a yeast fitness of 0.625. Variant GUUCCGUUGGCGUAAUGGUAAUGCGUCUCCCUUCUAAGGAGAAGACUGCGAGUUCGAGUCCCGUACGGAACG [C22U C33U G51A] has a yeast fitness of no more than 0.5. GUUCCGUUGGCGUAAUGGUAAUGCGUCUCCCUCCUAAAGAGAAGACUGCGGGUUCGAGUCCCGUACGAAACG [C22U G38A G68A] showed a yeast fitness of 0.584. Work on GUUCCGUUGGCGUAAUGGUAAUGCGUCACCCUCCUAUGGAGAAGACUGCGCGUUCGAGUCCCGUAUGGAACG [C22U U28A A37U G51C C66U] yielded a yeast fitness of 0.606.

Source: the RNAGym collection of RNA variant scans (doi:10.1126/science.aae0568)
